Assay results from different studies.
Lines come from different studies, so protocols differ. Values after ≈ are worked out from the molar mass of the structure shown.

CCCCCCC/C=C/C(=O)N1C(=O)/C(=C(\O)CCCC)C(=O)C1CC(C)C (centres unmarked)  MIC (Proteus mirabilis; microbial growth; ATCC25933): > 200 µg/mL
Cc1c(NN=C2SC(C(C#N)=Cc3ccccc3)=NC2=O)c(=O)n(-c2ccccc2)n1C  inhibition zone (Acinetobacter baumannii; microbial growth, well diffusion; 100000 µg/mL): 16 mm
O=C(Nc1ccccc1-c1ccc(F)c(F)c1)c1nccnc1C(F)(F)F  EC50 (Colletotrichum orbiculare; microbial growth): > 100 µg/mL
OC[C@H]1O[C@@H](n2cnc3c(NCc4ccccc4)nc(Cl)nc32)[C@@H](F)[C@@H]1F  EC50 (Hepatitis C virus; viral replication, inhibitor; Huh-7; replicon): 2.9 µM
CC(C)COC(=O)N[C@H](C(=O)N1CCC[C@H]1C(=O)Nc1cccc(C#CC#Cc2cccc(NC(=O)[C@@H]3CCCN3C(=O)[C@@H](NC(=O)OCC(C)C)C(C)C)c2)c1)C(C)C  EC50 (Hepatitis C virus; viral replication, inhibitor, luciferase; Huh-5-2, GETYPE1B; 72 h, replicon): 0.38 µM
CC(=O)OC[C@@]1(C)[C@H]2CC[C@@H]3CN(CC(C)C)[C@@H](C4=CCOC4=O)C[C@H]3[C@]2(C)CC[C@H]1OC(C)=O  inhibition (unidentified human coronavirus; cytopathic effect; MRC5; 25 µM, 72 h): 14.7%
CCOC(=O)N[C@H](CC(C)C)C(=O)N1CCC[C@H]1C(=O)Nc1cccc(C#CC#Cc2cccc(NC(=O)[C@@H]3CCCN3C(=O)[C@@H](CC(C)C)NC(=O)OCC)c2)c1  EC50 (Hepatitis C virus; viral replication, inhibitor, luciferase; GETYPE3A; replicon): > 10 µM
CCCCCCC/C=C/C(=O)N1CC(=O)/C(=C(\C)O)C1=O  MIC (Proteus mirabilis; microbial growth; ATCC25933): > 200 µg/mL
C[C@@]1(O)[C@H](O)[C@@H](CO)O[C@H]1n1ccc(N)nc1=O  EC50 (Hepatitis C virus; viral replication, inhibitor; Huh-7; replicon): 1.8 µM
C=C1CC[C@@H]2[C@](C)(CO)[C@H](O)CC[C@@]2(C)[C@@H]1C/C=C1/C(=O)OC[C@H]1O  inhibition (unidentified human coronavirus; cytopathic effect; MRC5; 25 µM, 72 h): 58.4%
CN[C@H](CC(C)C)C(=O)N[C@H]1C(=O)N[C@@H](CC(N)=O)C(=O)N[C@H]2C(=O)N[C@H]3C(=O)N[C@H](C(=O)N[C@H](C(=O)O)c4cc(O)cc(O)c4-c4cc3ccc4O)[C@H](O)c3ccc(c(Cl)c3)Oc3cc2cc(c3O[C@@H]2O[C@H](CO)[C@@H](O)[C@H](O)[C@H]2O[C@H]2C[C@](C)(N)[C@H](O)[C@H](C)O2)Oc2ccc(cc2Cl)[C@H]1O  MBC (Acinetobacter baumannii; microbial killing, broth dilution; BAA747): > 128 µM
CCOC(=O)N[C@H](C(=O)N1CCC[C@@H]1C(=O)Nc1ccc(C#CC#Cc2ccc(NC(=O)[C@H]3CCCN3C(=O)[C@@H](NC(=O)OCC)C(C)C)cc2)cc1)C(C)C  EC50 (Hepatitis C virus; viral replication, inhibitor, luciferase; Huh-5-2, GETYPE1B; 72 h, replicon): > 10 µM
N#Cc1cc(-c2nc3ccccc3s2)c(=O)n(NS(=O)(=O)c2ccccc2)c1N  IC50 (Enterovirus B; plaque formation; BGM, B4): 84 µg/mL (≈ 198 µM)
CC(=O)OC[C@@]1(C)[C@H]2CC[C@@H]3CN(CCC(C)C)[C@@H](C4=CCOC4=O)C[C@H]3[C@]2(C)CC[C@H]1OC(C)=O  inhibition (unidentified human coronavirus; cytopathic effect; MRC5; 25 µM, 72 h): 105%
N#CC(=Cc1ccccc1O)C1=NC(=O)C(=Cc2cn(-c3ccccc3)nc2-c2ccccc2)S1  MBC (Acinetobacter baumannii; microbial killing, broth dilution): 0.25 µg/mL
Cc1ccc(CN2C[C@H]3CC[C@@H]4[C@]5(C)COC(C)(C)O[C@@H]5CC[C@@]4(C)[C@@H]3C[C@@H]2C2=CCOC2=O)cc1  inhibition (unidentified human coronavirus; cytopathic effect; MRC5; 25 µM, 72 h): 98.8%
Nc1nc(NS(=O)(=O)c2ccccc2)nc(-c2ccc(Cl)cc2)c1-c1nc2ccccc2s1  IC50 (Enterovirus B; plaque formation; BGM, B4): 91 µg/mL (≈ 184 µM)
